Laboratory results as given in ChEMBL document CHEMBL4715912, “Discovery of a novel series of indolinylpyrimidine-based GPR119 agonists: Elimination of ether-a-go-go-related gene liability using a hydrogen bond acceptor-focused approach” (Bioorg Med Chem, 2021).

What was measured:
[1] = Partition coefficient, logD between 1-octanol and pH 7.4 aqueous buffer by chromatographic analysis; type: physicochemical; settings: 1-octanol/pH 7.4 aqueous buffer
Summary of the method: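 LogD at pH 7.4, octanol/aqueous buffer partition, estimated by a chromatographic method adapted from a published procedure.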

[2] = Volume of distribution at steady state in rat at 0.1 mg/kg, iv by LC/MS/MS analysis; type: ADME, organism-based; settings: in vivo, read-out: Vdss
Summary of the method: (§1)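 Cassette intravenous dosing at 0.1 mg/kg to non-fasted animals. Plasma taken from blood samples, deproteinized and centrifuged, and compound levels in supernatant quantified by LC/MS/MS.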

[3] = biological target: hERG (KCNH2) (Homo sapiens, UniProt Q12809); experiment: Inhibition of human ERG expressed in CHO cells at 10 uM incubated for 5 mins by patch-clamp assay relative to control; type: cell-based; settings: CHO cells expressing human ERG
Chain of hERG (KCNH2) (Q12809 whole entry): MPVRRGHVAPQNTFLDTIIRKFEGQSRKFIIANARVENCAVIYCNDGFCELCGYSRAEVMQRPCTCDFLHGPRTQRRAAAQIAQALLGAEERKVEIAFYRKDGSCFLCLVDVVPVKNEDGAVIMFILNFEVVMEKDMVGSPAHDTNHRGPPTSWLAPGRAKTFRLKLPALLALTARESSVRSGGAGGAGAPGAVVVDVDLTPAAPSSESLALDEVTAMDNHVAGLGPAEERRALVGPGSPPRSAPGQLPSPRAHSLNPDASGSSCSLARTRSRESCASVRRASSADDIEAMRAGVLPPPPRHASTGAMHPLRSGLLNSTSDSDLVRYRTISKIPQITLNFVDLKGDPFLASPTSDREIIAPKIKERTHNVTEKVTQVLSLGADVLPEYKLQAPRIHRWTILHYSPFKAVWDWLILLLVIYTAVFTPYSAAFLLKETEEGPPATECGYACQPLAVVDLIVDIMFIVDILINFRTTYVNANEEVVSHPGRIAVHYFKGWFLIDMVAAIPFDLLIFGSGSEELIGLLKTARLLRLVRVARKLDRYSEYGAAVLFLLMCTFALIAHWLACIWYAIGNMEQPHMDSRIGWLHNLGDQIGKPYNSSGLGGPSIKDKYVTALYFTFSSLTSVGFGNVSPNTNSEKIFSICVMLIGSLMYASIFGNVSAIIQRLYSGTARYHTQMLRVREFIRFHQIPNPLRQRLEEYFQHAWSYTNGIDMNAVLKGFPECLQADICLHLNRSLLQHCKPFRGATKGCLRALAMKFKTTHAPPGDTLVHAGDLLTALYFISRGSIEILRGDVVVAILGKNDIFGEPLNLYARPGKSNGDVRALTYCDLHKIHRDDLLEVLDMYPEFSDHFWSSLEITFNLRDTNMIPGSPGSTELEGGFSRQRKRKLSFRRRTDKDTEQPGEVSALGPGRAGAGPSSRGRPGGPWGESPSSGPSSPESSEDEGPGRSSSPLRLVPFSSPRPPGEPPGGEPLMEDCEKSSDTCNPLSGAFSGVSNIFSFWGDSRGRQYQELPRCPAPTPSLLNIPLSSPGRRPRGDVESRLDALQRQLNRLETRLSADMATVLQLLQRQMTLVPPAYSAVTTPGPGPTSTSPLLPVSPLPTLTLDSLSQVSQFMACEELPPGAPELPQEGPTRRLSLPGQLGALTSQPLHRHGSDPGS
Summary of the method: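 hERG-expressing CHO cells grown at 32 °C, recorded by population patch clamp after amphotericin B perforation; PBS with Ca/Mg outside, KCl/EGTA/HEPES pH 7.3 inside. Holding −80 mV, step to 40 mV 2 s, then −50 mV 2 s; peak tail current before and after 5 min compound exposure. Percent inhibition = 100 − post/pre × 100; mean ± SD, n = 4.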

[4] = biological target: T1, Glucose-dependent insulinotropic receptor (Mus musculus, UniProt Q7TQP3); experiment: Agonist activity at GPR119 in glucose-induced mouse L cells assessed as induction of GLP-1 secretion after 2 hrs by ELISA
T1 sequence (Q7TQP3 whole entry): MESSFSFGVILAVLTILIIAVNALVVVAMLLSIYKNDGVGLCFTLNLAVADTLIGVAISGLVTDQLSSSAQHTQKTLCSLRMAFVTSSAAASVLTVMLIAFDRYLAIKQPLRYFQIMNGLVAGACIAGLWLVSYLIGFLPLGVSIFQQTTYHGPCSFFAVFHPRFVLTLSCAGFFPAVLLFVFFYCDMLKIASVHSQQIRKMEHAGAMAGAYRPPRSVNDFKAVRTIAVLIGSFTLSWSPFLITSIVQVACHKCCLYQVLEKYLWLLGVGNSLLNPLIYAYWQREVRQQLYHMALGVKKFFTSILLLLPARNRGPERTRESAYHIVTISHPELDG
Summary of the method: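 GLUTag cells (murine L cell line) seeded at 1 × 10^4 cells/well on poly-L-lysine, switched to low-glucose DMEM overnight, washed with HBSS, then exposed to compounds in KRBH buffer with 0.2% fatty acid free BSA and 10 mmol/L glucose for 2 h at 37 °C. Active GLP-1 in supernatant by ELISA; EC50 from n = 2.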

[5] = biological target: T2, Glucose-dependent insulinotropic receptor (Rattus norvegicus, UniProt Q7TQN8); experiment: Agonist activity at rat GPR119 expressed in CHO cells co-expressing cyclic AMP response element incubated for 2 hrs by steady-glo luciferase assay; type: cell-based
T2 sequence (Q7TQN8 whole entry): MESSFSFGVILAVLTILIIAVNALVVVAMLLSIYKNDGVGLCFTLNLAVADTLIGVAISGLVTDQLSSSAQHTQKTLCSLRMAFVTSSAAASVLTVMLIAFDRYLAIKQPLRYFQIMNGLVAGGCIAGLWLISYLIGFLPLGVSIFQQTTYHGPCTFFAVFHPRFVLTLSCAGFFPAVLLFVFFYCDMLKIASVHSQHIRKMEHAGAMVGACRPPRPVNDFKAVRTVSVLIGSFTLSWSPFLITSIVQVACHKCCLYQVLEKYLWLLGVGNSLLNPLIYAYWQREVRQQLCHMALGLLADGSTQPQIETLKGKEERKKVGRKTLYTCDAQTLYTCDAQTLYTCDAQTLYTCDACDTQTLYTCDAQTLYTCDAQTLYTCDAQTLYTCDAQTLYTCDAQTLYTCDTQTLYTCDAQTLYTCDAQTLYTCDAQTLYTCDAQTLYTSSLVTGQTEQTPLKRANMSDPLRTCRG
Summary of the method: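 Rat GPR119-expressing cells, cAMP-induced luciferase read with Steady-Glo after 2 h compound exposure in MEM α/HEPES/BSA buffer. Activity scaled between vehicle and a 10 µM reference agonist; EC50 mean of n = 2.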

[6] = Oral bioavailability in rat at 1 mg/kg by LC/MS/MS analysis; type: ADME, organism-based; settings: in vivo
Summary of the method: (§2)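 Cassette dosing, given by mouth at 1 mg/kg in 0.5% methylcellulose aqueous solution, with intravenous arm at 0.1 mg/kg, to non-fasted animals. Blood collected after dosing, plasma deproteinized and centrifuged, compound measured by LC/MS/MS.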

[7] = Intrinsic clearance in rat liver microsomes at 1 uM measured after 15 to 30 mins in presence of NADPH generating system by LC/MS/MS analysis; type: ADME, Microsome; settings: time 15-30 min, read-out: CLH
Summary of the method: (§3)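 Human or rat liver microsomes at 0.2 mg/mL protein in 50 mM potassium phosphate pH 7.4 with 1 µM compound; reaction started with NADPH-generating system (5 mM MgCl2, 5 mM glucose-6-phosphate, 0.5 mM β-NADP+, 1.5 units/mL G6PDH). Stopped with acetonitrile at 15 and 30 min, parent by LC/MS/MS; rate from concentration–time slope, expressed as µL/min/mg.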

[8] = system: Rattus norvegicus; experiment: Antidiabetic activity in po dosed N-STZ 1.5 rat assessed as reduction in GHB level for 4 weeks; type: functional, organism-based; settings: dose 1-3 mg/kg
Summary of the method: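 Male N-STZ-1.5 rats kept under time-restricted feeding, treated for 4 weeks; GHb measured before and after treatment and expressed also as percentage change.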

[9] = Intrinsic clearance in human liver microsomes at 1 uM measured after 15 to 30 mins in presence of NADPH generating system by LC/MS/MS analysis; type: ADME, Microsome; settings: time 15-30 min, read-out: CLH; summary of the method: as §3
[10] = system: Rattus norvegicus; experiment: Antidiabetic activity in po dosed N-STZ 1.5 rat assessed as reduction in glucose level pre-treated for 60 mins followed by 1.5 g/kg glucose treatment and measured up to 120 mins by OGTT; type: functional, organism-based; settings: dose 1-3 mg/kg, time min <=180
Summary of the method: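 Male N-STZ1.5 rats, 25–30 weeks old, fasted overnight, dosed orally with compound or 0.5% methylcellulose vehicle; 60 min later oral glucose load 1.5 g/kg. Tail-vein blood taken pre-dose, at 0, 10, 30, 60 and 120 min; plasma glucose by autoanalyzer, insulin by radioimmunoassay. AUC computed; mean ± SD, n = 6; one-tailed Williams' test.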

[11] = Total clearance in rat at 0.1 mg/kg, iv by LC/MS/MS analysis; type: ADME, organism-based; settings: in vivo; summary of the method: as §1
[12] = MRT in rat at 1 mg/kg, po by LC/MS/MS analysis; type: ADME, organism-based; settings: in vivo; summary of the method: as §2
[13] = AUC in rat at 1 mg/kg, po by LC/MS/MS analysis; type: ADME, organism-based; design: dose 1 mg/kg; settings: in vivo; summary of the method: as §2

logD [1]: 3.3
Vd [2]: 0.332 L/kg
EC50 [4]: 19 nM
EC50 [5]: 120 nM
bioavailability [6]: 24%
microsomal CLint at 1 µM [7]: 1 µL/min/mg
microsomal CLint at 1 µM [9]: 9 µL/min/mg
clearance [11]: 2.47 mL/min/kg
MRT [12]: 3.8 h
AUC [13]: 1670 ng·h/mL
SMILES: CC(C)c1noc(N2CCC(Oc3cc(N4CCc5cc(N6CCC[C@H](O)C6=O)ccc54)ncn3)CC2)n1
inhibition at 5 min, 10 µM [3]: 31%
Activity [8]: Dose-dependent effect
Activity [10]: Dose-dependent effect
